# Measurements reported in the M2OR odorant receptor database.
# Tests used:
# Conditions in all cases: stereoisomer not certain
# OR1A2 (Homo sapiens) = target: T1, OR1A2 (Homo sapiens) (UniProt Q9Y585)
# T1 sequence (whole entry): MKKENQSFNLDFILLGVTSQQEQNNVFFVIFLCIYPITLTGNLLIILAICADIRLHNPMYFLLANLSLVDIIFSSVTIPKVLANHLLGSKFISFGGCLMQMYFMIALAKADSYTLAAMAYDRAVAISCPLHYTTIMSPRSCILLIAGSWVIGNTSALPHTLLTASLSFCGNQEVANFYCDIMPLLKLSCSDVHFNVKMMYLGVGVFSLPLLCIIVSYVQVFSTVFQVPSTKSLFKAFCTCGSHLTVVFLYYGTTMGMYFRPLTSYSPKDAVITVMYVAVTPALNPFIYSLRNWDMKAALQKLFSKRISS
# Outline: (§1)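 Transient luciferase assays in mammalian cell lines were common, though methods varied by source. The values come from published papers and their supplementary material, with extra details from the original authors when needed. Responsive refers to a measured signal the original authors judged statistically different from baseline, and non-responsive (inactive) to the remainder.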
# OR1A2 G256C W293C = test system: OR1A2 G256C W293C
# Outline: as §1
# OR1B1 = test system: OR1B1
# OR1B1, sequence (as listed by the source): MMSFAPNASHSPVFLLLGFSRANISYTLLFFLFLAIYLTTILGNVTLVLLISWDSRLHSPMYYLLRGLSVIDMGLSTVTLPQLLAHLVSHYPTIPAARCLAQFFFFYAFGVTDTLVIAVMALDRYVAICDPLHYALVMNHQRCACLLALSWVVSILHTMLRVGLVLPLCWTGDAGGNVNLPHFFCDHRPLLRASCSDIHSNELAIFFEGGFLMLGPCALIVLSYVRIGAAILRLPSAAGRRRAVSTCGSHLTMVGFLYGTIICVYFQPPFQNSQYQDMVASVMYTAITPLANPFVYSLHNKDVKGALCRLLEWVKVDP
# Outline: as §1
# OR1C1 (Homo sapiens) = OR1C1 (Homo sapiens) (UniProt Q15619)
# OR1C1 (Homo sapiens), sequence (Q15619 whole entry): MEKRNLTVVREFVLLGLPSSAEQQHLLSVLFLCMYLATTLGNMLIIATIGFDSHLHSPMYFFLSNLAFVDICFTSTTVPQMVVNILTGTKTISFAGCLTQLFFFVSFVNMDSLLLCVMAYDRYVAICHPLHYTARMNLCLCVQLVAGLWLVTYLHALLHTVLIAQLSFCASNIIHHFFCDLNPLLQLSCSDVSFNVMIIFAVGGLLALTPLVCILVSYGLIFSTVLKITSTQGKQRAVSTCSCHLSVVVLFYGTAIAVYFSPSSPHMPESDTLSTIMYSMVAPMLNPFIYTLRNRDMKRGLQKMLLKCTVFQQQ
# Outline: as §1
# OR1D2 (Homo sapiens) = target: T2, OR1D2 (Homo sapiens) (UniProt P34982)
# T2 sequence (whole entry): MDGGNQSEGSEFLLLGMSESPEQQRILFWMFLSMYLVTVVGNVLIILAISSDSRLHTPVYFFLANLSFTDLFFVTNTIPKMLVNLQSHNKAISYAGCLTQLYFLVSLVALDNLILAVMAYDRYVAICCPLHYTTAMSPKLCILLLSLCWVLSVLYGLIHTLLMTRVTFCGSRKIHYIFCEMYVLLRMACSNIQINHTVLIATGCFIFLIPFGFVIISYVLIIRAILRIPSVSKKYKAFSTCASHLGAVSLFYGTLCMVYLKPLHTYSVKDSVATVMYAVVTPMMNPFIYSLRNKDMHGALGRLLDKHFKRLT
# Outline: as §1
# OR1D5 (Homo sapiens) = OR1D5 (Homo sapiens) (UniProt P58170)
# OR1D5 (Homo sapiens), sequence (P58170 whole entry): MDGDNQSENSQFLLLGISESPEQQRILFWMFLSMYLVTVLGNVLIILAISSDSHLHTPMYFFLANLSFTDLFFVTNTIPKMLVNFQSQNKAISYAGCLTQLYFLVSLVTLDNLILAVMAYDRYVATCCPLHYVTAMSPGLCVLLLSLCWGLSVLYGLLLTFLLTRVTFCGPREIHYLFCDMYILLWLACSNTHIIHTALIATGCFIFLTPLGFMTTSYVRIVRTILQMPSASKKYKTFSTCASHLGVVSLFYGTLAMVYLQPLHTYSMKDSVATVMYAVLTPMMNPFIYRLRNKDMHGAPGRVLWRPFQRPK
# Outline: as §1
# OR1E1 (Homo sapiens) = OR1E1 (Homo sapiens) (UniProt P30953)
# OR1E1 (Homo sapiens), sequence (P30953 whole entry): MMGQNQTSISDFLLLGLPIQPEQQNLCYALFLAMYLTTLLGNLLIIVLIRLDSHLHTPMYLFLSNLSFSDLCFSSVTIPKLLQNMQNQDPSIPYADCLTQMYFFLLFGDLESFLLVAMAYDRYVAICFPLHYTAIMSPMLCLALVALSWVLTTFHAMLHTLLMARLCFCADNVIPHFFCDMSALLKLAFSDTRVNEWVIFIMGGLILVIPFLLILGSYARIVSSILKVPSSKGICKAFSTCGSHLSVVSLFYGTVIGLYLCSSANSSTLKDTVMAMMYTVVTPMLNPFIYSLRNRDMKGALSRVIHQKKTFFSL
# Outline: as §1
# OR1E2 (Homo sapiens) = OR1E2 (Homo sapiens) (UniProt P47887)
# OR1E2 (Homo sapiens), sequence (P47887 whole entry): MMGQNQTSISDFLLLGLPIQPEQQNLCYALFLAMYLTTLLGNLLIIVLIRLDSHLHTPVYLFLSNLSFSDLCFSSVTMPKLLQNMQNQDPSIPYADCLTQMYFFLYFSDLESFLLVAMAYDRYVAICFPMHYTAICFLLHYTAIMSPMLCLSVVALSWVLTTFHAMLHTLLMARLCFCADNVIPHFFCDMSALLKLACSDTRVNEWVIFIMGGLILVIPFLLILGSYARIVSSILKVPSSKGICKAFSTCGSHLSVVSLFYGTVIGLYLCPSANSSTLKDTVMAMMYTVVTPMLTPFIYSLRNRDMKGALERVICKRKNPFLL
# Outline: as §1
# OR1E2 = test system: OR1E2
# OR1E2, sequence (as listed by the source): as the sequence (P47887 whole entry) above, with C27R counted along it
# Outline: as §1
# OR1F1 (Homo sapiens) = OR1F1 (Homo sapiens) (UniProt O43749)
# OR1F1 (Homo sapiens), sequence (O43749 whole entry): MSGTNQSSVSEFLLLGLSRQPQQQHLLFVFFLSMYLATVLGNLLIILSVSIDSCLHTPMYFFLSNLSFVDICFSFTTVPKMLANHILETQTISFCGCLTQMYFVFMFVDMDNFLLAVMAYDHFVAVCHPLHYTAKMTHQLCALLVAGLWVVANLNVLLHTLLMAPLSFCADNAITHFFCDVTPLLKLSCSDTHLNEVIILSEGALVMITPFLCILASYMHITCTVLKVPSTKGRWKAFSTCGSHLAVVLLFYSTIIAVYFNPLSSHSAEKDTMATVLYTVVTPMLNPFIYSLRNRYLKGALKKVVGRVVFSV
# Outline: as §1
# OR1F12P (Homo sapiens) = OR1F12P (Homo sapiens) (UniProt Q8NHA8)
# OR1F12P (Homo sapiens), sequence (Q8NHA8 whole entry): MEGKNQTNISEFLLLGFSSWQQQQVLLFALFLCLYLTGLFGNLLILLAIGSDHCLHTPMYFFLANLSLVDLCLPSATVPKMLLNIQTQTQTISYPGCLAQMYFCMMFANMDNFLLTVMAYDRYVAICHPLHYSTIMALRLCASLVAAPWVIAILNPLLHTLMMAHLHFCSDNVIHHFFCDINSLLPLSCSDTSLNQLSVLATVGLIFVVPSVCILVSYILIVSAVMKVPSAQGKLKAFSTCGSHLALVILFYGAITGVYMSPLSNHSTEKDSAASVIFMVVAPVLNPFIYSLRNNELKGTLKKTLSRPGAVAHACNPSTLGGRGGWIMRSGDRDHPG
# Outline: as §1
# OR1F1 = test system: OR1F1
# OR1F1, sequence (as listed by the source): as the sequence (O43749 whole entry) above, with F75S counted along it
# Outline: as §1
# OR1G1 (Homo sapiens) = target: T3, OR1G1 (Homo sapiens) (UniProt P47890)
# T3 sequence (whole entry): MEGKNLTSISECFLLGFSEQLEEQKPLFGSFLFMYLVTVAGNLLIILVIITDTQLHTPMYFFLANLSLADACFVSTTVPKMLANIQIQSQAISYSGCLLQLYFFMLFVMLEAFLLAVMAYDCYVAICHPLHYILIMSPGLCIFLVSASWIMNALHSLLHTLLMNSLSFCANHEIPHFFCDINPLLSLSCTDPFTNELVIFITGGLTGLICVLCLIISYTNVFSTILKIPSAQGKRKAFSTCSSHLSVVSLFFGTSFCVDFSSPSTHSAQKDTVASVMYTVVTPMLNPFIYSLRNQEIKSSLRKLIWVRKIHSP
# Outline: as §1
# OR1I1 (Homo sapiens) = OR1I1 (Homo sapiens) (UniProt O60431)
# OR1I1 (Homo sapiens), sequence (O60431 whole entry): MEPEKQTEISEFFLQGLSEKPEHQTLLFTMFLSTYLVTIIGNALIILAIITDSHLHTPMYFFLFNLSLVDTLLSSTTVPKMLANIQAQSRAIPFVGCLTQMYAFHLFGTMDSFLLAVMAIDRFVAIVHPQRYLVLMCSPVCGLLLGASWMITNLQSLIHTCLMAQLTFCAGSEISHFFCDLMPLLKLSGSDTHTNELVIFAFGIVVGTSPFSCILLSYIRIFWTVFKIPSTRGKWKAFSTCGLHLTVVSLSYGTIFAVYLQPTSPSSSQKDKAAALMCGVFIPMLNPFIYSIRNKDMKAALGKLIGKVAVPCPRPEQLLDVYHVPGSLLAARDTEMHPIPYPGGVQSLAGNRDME
# Outline: as §1
# OR1J1 (Homo sapiens) = OR1J1 (Homo sapiens) (UniProt Q8NGS3)
# OR1J1 (Homo sapiens), sequence (Q8NGS3 whole entry): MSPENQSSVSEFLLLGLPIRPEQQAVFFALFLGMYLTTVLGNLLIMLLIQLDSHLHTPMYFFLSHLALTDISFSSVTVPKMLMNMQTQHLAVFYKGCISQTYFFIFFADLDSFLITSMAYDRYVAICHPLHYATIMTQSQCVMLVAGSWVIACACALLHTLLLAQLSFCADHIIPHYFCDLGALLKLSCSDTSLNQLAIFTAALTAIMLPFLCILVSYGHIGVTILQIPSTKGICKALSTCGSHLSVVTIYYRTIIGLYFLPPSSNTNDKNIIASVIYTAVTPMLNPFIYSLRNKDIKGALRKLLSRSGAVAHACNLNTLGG
# Outline: as §1
# OR1J2 (Homo sapiens) = OR1J2 (Homo sapiens) (UniProt Q8NGS2)
# OR1J2 (Homo sapiens), sequence (Q8NGS2 whole entry): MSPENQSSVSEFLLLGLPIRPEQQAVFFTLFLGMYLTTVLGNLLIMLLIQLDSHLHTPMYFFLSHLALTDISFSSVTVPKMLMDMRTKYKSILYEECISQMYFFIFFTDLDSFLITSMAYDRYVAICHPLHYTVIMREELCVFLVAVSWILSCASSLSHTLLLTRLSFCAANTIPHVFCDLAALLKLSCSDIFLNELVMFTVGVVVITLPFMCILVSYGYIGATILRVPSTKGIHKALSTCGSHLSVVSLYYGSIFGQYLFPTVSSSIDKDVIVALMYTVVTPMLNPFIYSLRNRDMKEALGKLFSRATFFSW
# Outline: as §1
# OR1J4 (Homo sapiens) = OR1J4 (Homo sapiens) (UniProt Q8NGS1)
# OR1J4 (Homo sapiens), sequence (Q8NGS1 whole entry): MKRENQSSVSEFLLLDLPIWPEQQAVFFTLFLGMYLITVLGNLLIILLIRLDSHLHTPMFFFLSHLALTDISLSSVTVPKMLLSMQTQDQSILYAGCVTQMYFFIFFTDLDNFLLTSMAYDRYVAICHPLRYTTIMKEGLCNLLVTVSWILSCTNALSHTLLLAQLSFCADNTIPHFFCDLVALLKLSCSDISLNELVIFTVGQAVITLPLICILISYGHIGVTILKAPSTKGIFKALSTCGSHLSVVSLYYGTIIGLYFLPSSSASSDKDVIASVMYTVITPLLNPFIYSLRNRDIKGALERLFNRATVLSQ
# Outline: as §1
# OR1K1 (Homo sapiens) = OR1K1 (Homo sapiens) (UniProt Q8NGR3)
# OR1K1 (Homo sapiens), sequence (Q8NGR3 whole entry): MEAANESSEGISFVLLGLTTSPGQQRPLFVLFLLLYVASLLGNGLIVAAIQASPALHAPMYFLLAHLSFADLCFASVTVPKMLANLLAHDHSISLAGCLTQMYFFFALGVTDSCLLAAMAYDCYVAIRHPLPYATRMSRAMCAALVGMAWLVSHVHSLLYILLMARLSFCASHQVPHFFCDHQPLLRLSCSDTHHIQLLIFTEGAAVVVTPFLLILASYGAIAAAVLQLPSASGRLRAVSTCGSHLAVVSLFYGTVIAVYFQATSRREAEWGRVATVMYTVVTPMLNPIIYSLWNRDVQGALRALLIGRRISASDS
# Outline: as §1
# OR1D4 (Homo sapiens) = OR1D4 (Homo sapiens) (UniProt P47884)
# OR1D4 (Homo sapiens), sequence (P47884 whole entry): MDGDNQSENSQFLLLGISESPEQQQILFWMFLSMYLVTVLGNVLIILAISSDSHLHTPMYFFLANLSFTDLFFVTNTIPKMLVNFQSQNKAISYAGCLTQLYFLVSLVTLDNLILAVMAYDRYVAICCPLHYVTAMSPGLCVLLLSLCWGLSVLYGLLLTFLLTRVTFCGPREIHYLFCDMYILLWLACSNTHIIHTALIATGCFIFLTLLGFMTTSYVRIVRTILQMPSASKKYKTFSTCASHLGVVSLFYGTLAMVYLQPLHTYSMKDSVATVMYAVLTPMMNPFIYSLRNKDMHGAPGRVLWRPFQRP
# Outline: as §1
# OR1E3 (Homo sapiens) = OR1E3 (Homo sapiens) (UniProt Q8WZA6)
# OR1E3 (Homo sapiens), sequence (Q8WZA6 whole entry): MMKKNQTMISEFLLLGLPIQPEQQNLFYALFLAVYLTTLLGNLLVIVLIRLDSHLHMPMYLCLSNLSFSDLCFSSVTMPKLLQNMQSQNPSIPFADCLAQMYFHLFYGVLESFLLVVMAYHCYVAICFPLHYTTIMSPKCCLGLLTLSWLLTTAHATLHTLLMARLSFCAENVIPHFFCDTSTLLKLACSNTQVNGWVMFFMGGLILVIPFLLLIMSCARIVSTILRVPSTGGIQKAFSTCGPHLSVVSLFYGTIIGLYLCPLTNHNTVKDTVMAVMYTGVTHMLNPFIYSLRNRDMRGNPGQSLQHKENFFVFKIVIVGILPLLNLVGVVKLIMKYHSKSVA
# Outline: as §1
# 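Also: active if original authors judged signal statistically different from baseline.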
compound,measurement,setting,value
C=CCOC(=O)Cc1ccccc1,odorant receptor agonist call,OR1A2 (Homo sapiens),inactive
same,odorant receptor agonist call,OR1A2 G256C W293C,inactive
same,odorant receptor agonist call,OR1B1,inactive
same,odorant receptor agonist call,OR1C1 (Homo sapiens),inactive
same,odorant receptor agonist call,OR1D2 (Homo sapiens),inactive
same,odorant receptor agonist call,OR1D5 (Homo sapiens),inactive
same,odorant receptor agonist call,OR1E1 (Homo sapiens),inactive
same,odorant receptor agonist call,OR1E2 (Homo sapiens),inactive
same,odorant receptor agonist call,OR1E2,inactive
same,odorant receptor agonist call,OR1F1 (Homo sapiens),inactive
same,odorant receptor agonist call,OR1F12P (Homo sapiens),inactive
same,odorant receptor agonist call,OR1F1,inactive
same,odorant receptor agonist call,OR1G1 (Homo sapiens),inactive
same,odorant receptor agonist call,OR1I1 (Homo sapiens),inactive
same,odorant receptor agonist call,OR1J1 (Homo sapiens),inactive
same,odorant receptor agonist call,OR1J2 (Homo sapiens),inactive
same,odorant receptor agonist call,OR1J4 (Homo sapiens),inactive
same,odorant receptor agonist call,OR1K1 (Homo sapiens),inactive
CCCCCCC(Br)C(=O)O (stereo not drawn),odorant receptor agonist call,OR1A2 (Homo sapiens),inactive
CCCCC(Br)C(=O)O (stereo not drawn),odorant receptor agonist call,OR1A2 (Homo sapiens),inactive
O=C([O-])Cc1ccccc1,odorant receptor agonist call,OR1A2 (Homo sapiens),inactive
C=CCc1ccc2c(c1)OCO2,odorant receptor agonist call,OR1G1 (Homo sapiens),active
ClC=CCl,odorant receptor agonist call,OR1A2 (Homo sapiens),inactive
c1ccncc1,odorant receptor agonist call,OR1G1 (Homo sapiens),active
CCCC(Br)C(=O)O (stereo not drawn),odorant receptor agonist call,OR1A2 (Homo sapiens),inactive
CCC(Br)C(=O)O (stereo not drawn),odorant receptor agonist call,OR1A2 (Homo sapiens),inactive
O=CC=Cc1ccccc1,odorant receptor agonist call,OR1D2 (Homo sapiens),inactive
O=Cc1ccccc1,odorant receptor agonist call,OR1D2 (Homo sapiens),inactive
same,odorant receptor agonist call,OR1G1 (Homo sapiens),active
CC(C=O)Cc1ccc2c(c1)OCO2 (stereo not drawn),odorant receptor agonist call,OR1A2 (Homo sapiens),active
same,odorant receptor agonist call,OR1D2 (Homo sapiens),inactive
same,odorant receptor agonist call,OR1G1 (Homo sapiens),inactive
CC(=O)CCc1ccc2c(c1)OCO2,odorant receptor agonist call,OR1G1 (Homo sapiens),active
Cc1c([N+](=O)[O-])c(C)c([N+](=O)[O-])c(C(C)(C)C)c1[N+](=O)[O-],odorant receptor agonist call,OR1A2 (Homo sapiens),inactive
same,odorant receptor agonist call,OR1B1,inactive
same,odorant receptor agonist call,OR1C1 (Homo sapiens),inactive
same,odorant receptor agonist call,OR1D4 (Homo sapiens),inactive
same,odorant receptor agonist call,OR1D5 (Homo sapiens),inactive
same,odorant receptor agonist call,OR1E2 (Homo sapiens),inactive
same,odorant receptor agonist call,OR1E3 (Homo sapiens),inactive
same,odorant receptor agonist call,OR1F1 (Homo sapiens),inactive
same,odorant receptor agonist call,OR1F12P (Homo sapiens),inactive
same,odorant receptor agonist call,OR1G1 (Homo sapiens),inactive
same,odorant receptor agonist call,OR1I1 (Homo sapiens),inactive
same,odorant receptor agonist call,OR1J1 (Homo sapiens),inactive
same,odorant receptor agonist call,OR1K1 (Homo sapiens),inactive
COc1ccc(C=O)cc1,odorant receptor agonist call,OR1G1 (Homo sapiens),inactive
C=CCc1ccc(OC)cc1,odorant receptor agonist call,OR1G1 (Homo sapiens),inactive
